Experimental data: ChEMBL document CHEMBL3124843, “Synthesis, cytostatic, antimicrobial, and anti-HCV activity of 6-substituted 7-(het)aryl-7-deazapurine ribonucleosides” (J Med Chem, 2014)
pEC50, pIC50: −log10 of the molar value. Active and inactive are the calls of the source. How the calls were made is not given here.

What was measured:
Staphylococcus aureus [1] = assay: Antibacterial activity against methicillin-resistant Staphylococcus aureus MRSA 4591 after 24 hrs; type: functional, organism-based
Hepatitis C virus [2] = assay: Antiviral activity against Hepatitis C virus subtype 2a infected in human HuH7 cells; type: functional, organism-based, Hepacivirus hominis; conditions: genotype 2a, Huh-7
Enterococcus faecalis = assay: Antibacterial activity against Enterococcus faecalis CCM 4224 after 24 hrs; type: functional, organism-based
[3] = test system: Staphylococcus haemolyticus; assay: Antibacterial activity against methicillin-resistant Staphylococcus haemolyticus A/16568 after 24 hrs; type: functional, organism-based
Pseudomonas aeruginosa [4] = assay: Antibacterial activity against multi-resistant Pseudomonas aeruginosa A/16575 after 24 hrs; type: functional, organism-based
[5] = Cytotoxicity against human HuH7 cells infected with Hepatitis C virus subtype 2a; type: cell-based, Huh-7
BJ = assay: Cytostatic activity against human BJ cells after 72 hrs by MTT assay; type: ADME, cell-based
Procedure, shortened: (§1)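 IC50 is the concentration that cuts cell growth by 50%, read by quantitative metabolic MTT staining after a 3-day treatment. The resistant sublines were made by raising the concentration of the cytotoxic drug step by step. CEM-DNR-bulk (daunorubicin-selected) stably overexpresses mrp-1. K562-TAX (paclitaxel-selected) expresses only mdr-1. HCT116p53−/− carries null p53 alleles. BJ and MRC-5 are nonmalignant fibroblasts.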

K562 [6] = assay: Cytostatic activity against paclitaxel-resistant human K562 cells after 72 hrs by MTT assay; type: functional, cell-based; conditions: K562, 72 h; procedure, shortened: as §1
CCRF-CEM = assay: Cytostatic activity against human CCRF-CEM cells after 72 hrs by MTT assay; type: functional, cell-based; procedure, shortened: as §1
Candida parapsilosis = assay: Antifungal activity against Candida parapsilosis after 48 hrs; type: functional, organism-based
MRC5 = assay: Cytostatic activity against human MRC5 cells after 72 hrs by MTT assay; type: ADME, cell-based; conditions: MRC5, 72 h; procedure, shortened: as §1
[7] = Cytotoxicity against human HuH7 cells infected with Hepatitis C virus subtype 1b; type: cell-based, Huh-7
HL-60 = assay: Antiproliferative activity against human HL60 cells after 72 hrs by XTT assay; type: functional, cell-based; conditions: HL-60, 72 h
Procedure, shortened: (§2)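 Antiproliferative test on HL-60 promyelocytic leukemia and HeLa S3 cervical carcinoma cells growing in liquid suspension.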

[8] = Cytostatic activity against human CEM-DNR-bulk cells after 72 hrs by MTT assay; type: functional, cell-based; procedure, shortened: as §1
Escherichia coli [9] = assay: Antibacterial activity against Escherichia coli CCM 3954 after 24 hrs; type: functional, organism-based
Hepatitis C virus [10] = assay: Antiviral activity against Hepatitis C virus subtype 1b infected in human HuH7 cells; type: functional, organism-based, Hepacivirus hominis; conditions: genotype 1b, Huh-7
HCT-116 [11] = assay: Cytostatic activity against human HCT116 cells after 72 hrs by MTT assay; type: functional, cell-based; conditions: HCT-116, 72 h; procedure, shortened: as §1
Pseudomonas aeruginosa [12] = assay: Antibacterial activity against Pseudomonas aeruginosa CCM 3955 after 24 hrs; type: functional, organism-based
Candida tropicalis = assay: Antifungal activity against Candida tropicalis after 48 hrs; type: functional, organism-based
Candida albicans = assay: Antifungal activity against Candida albicans after 48 hrs; type: functional, organism-based
K562 [13] = assay: Cytostatic activity against human K562 cells after 72 hrs by MTT assay; type: functional, cell-based; conditions: K562, 72 h; procedure, shortened: as §1
HCT-116 [14] = assay: Cytostatic activity against p53-deficient human HCT116 cells after 72 hrs by MTT assay; type: functional, cell-based; conditions: HCT-116, 72 h; procedure, shortened: as §1
HepG2 = assay: Antiproliferative activity against human HepG2 cells after 72 hrs by XTT assay; type: functional, cell-based; conditions: HepG2, 72 h
Staphylococcus aureus [15] = assay: Antibacterial activity against Staphylococcus aureus CCM 3953 after 24 hrs; type: functional, organism-based
[16] = Antiproliferative activity against human HeLaS3 cells after 72 hrs by XTT assay; type: functional, cell-based; conditions: HeLa S3, 72 h; procedure, shortened: as §2
Pichia kudriavzevii = assay: Antifungal activity against Candida crusei after 48 hrs; type: functional, organism-based
A549 = assay: Cytostatic activity against human A549 cells after 72 hrs by MTT assay; type: functional, cell-based; conditions: A549, 72 h; procedure, shortened: as §1
Escherichia coli [17] = assay: Antibacterial activity against multi-resistant Escherichia coli C/16702 after 24 hrs; type: functional, organism-based

Compound	Activity (Staphylococcus aureus [1])	pEC50 (Hepatitis C virus [2])	Activity (Enterococcus faecalis)	Activity [3]	Activity (Pseudomonas aeruginosa [4])	CC50 [5]	pIC50 (BJ)	pIC50 (K562 [6])	pIC50 (CCRF-CEM)	Activity (Candida parapsilosis)	pIC50 (MRC5)	CC50 [7]	pIC50 (HL-60)	pIC50 [8]	Activity (Escherichia coli [9])	pEC50 (Hepatitis C virus [10])	pIC50 (HCT-116 [11])	Activity (Pseudomonas aeruginosa [12])	Activity (Candida tropicalis)	Activity (Candida albicans)	further results
Nc1nc2c(c(-c3ccoc3)cn2[C@@H]2O[C@H](CO)[C@@H](O)[C@H]2O)c(=O)[nH]1	inactive	4.39	inactive	inactive	inactive	> 44 µM	4.67	4.90	4.75	inactive	4.06	> 44 µM	< 4.82	4.82	inactive	4.59	4.85	inactive	inactive	inactive	pIC50 (K562 [13]): 4.71; pIC50 (HCT-116 [14]): 4.75; pIC50 (HepG2): < 4.70; Activity (Staphylococcus aureus [15]): inactive; pIC50 [16]: 4.97; Activity (Pichia kudriavzevii): inactive; pIC50 (A549): < 4.70; Activity (Escherichia coli [17]): inactive
COc1nc(N)nc2c1c(-c1cc3ccccc3o1)cn2[C@@H]1O[C@H](CO)[C@@H](O)[C@H]1O	inactive	4.68	inactive	inactive	inactive	> 44 µM	4.59	4.81	4.90	inactive	4.64	> 44 µM	< 4.70	4.78	inactive	5.05	< 4.70	inactive	inactive	inactive	pIC50 (K562 [13]): 4.84; pIC50 (HCT-116 [14]): < 4.70; pIC50 (HepG2): < 4.70; Activity (Staphylococcus aureus [15]): inactive; pIC50 [16]: < 4.70; Activity (Pichia kudriavzevii): inactive; pIC50 (A549): < 4.70; Activity (Escherichia coli [17]): inactive
CSc1ncnc2c1c(-c1cc3ccccc3o1)cn2[C@@H]1O[C@H](CO)[C@@H](O)[C@H]1O	inactive	4.53	inactive	inactive	inactive	> 44 µM	4.17	< 4.70	< 4.70	inactive	4.15	> 44 µM	5.92	< 4.70	inactive	5.10	< 4.70	inactive	inactive	inactive	pIC50 (K562 [13]): 4.76; pIC50 (HCT-116 [14]): < 4.70; pIC50 (HepG2): < 4.70; Activity (Staphylococcus aureus [15]): inactive; pIC50 [16]: 5.71; Activity (Pichia kudriavzevii): inactive; pIC50 (A549): < 4.70; Activity (Escherichia coli [17]): inactive
Cc1ncnc2c1c(-c1ccoc1)cn2[C@@H]1O[C@H](CO)[C@@H](O)[C@H]1O	inactive	< 4.36	inactive	inactive	inactive	> 44 µM	4.05	< 4.70	< 4.70	inactive	4.01	> 44 µM	< 4.82	< 4.70	inactive	5.35	< 4.70	inactive	inactive	inactive	pIC50 (K562 [13]): < 4.70; pIC50 (HCT-116 [14]): < 4.70; pIC50 (HepG2): 5.27; Activity (Staphylococcus aureus [15]): inactive; pIC50 [16]: < 4.70; Activity (Pichia kudriavzevii): inactive; pIC50 (A549): < 4.70; Activity (Escherichia coli [17]): inactive
Cc1nc(N)c2c(-c3ccco3)cn([C@@H]3O[C@H](CO)[C@@H](O)[C@H]3O)c2n1	inactive	< 4.36	inactive	inactive	inactive	> 44 µM	< 4.00	< 4.70	< 4.00	inactive	< 4.00	> 44 µM	< 4.70	< 4.70	inactive	< 4.36	< 4.70	inactive	inactive	inactive	pIC50 (K562 [13]): < 4.70; pIC50 (HCT-116 [14]): < 4.70; pIC50 (HepG2): < 4.70; Activity (Staphylococcus aureus [15]): inactive; pIC50 [16]: < 4.70; Activity (Pichia kudriavzevii): inactive; pIC50 (A549): < 4.70; Activity (Escherichia coli [17]): inactive
CNc1ncnc2c1c(-c1ccccc1)cn2[C@@H]1O[C@H](CO)[C@@H](O)[C@H]1O	inactive	< 4.36	inactive	inactive	inactive	> 44 µM	< 4.00	< 4.70	< 4.70	inactive	< 4.00	> 44 µM	< 4.70	< 4.70	inactive	< 4.36	< 4.70	inactive	inactive	inactive	pIC50 (K562 [13]): < 4.70; pIC50 (HCT-116 [14]): < 4.00; pIC50 (HepG2): < 4.70; Activity (Staphylococcus aureus [15]): inactive; pIC50 [16]: < 4.70; Activity (Pichia kudriavzevii): inactive; pIC50 (A549): < 4.70; Activity (Escherichia coli [17]): inactive
